Data from publication PMC7610535 (Nature chemical biology, 2020).
Where a chain is given by its changes, count along the chain named.

Columns and labels:
[1] = target: AURORA-B (Homo sapiens, UniProt Q96GD4); test: AURORA-B-NanoLuc target engagement assay; assay type: binding; details: AURORA-B EC50 (µM), HEK293 cells, energy transfer probe, 2 hours, mean ± s.e.m, n = 2
[2] = test system: IMR5 cells; test: BrdU/PI flow cytometry, cell cycle distribution of IMR5 cells; assay type: cell-based, human; details: IMR5 cells without ectopic AURORA-A, 1 µM, 18 hours
Summary of the method: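 Cells were pulsed with 10 µM BrdU for 1 h, washed in ice-cold PBS and fixed overnight in 80% ethanol at −20 °C. After a 1% BSA/PBS-T wash, they were stained 30 min at 37 °C with RNase A (24 µg/ml) and propidium iodide (54 µM), then analysed by flow cytometry. For IMR5, the EtOH-treated cells of the doxycycline-inducible line served as the non-overexpressing cells.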

[3] = target: T1, AURORA-A^T217D (Homo sapiens, UniProt O14965, T217D); test: Immunoblot of HA-tagged AURORA-A^T217D in IMR5 cells; assay type: cell-based; details: 24 hours
T1 sequence (O14965 1-403 T217D): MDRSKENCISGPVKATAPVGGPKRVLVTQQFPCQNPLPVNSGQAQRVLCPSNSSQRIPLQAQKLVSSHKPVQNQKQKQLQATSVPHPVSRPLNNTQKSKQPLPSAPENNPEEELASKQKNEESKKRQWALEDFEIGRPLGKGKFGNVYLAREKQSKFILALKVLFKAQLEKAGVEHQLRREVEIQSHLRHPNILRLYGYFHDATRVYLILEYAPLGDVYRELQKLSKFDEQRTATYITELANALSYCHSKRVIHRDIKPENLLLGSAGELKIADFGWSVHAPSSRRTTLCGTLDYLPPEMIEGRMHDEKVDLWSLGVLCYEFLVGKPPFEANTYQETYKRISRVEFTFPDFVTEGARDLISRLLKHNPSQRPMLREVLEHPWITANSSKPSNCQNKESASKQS
Summary of the method: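 IMR5 cells expressing HA-tagged AURORA-A T217D or wild-type AURORA-A were exposed to graded concentrations for 24 h. RIPA lysates (20 min, 4 °C) were cleared and BCA-quantified. Equal protein was resolved by Bis-Tris PAGE and transferred to PVDF. Membranes were blocked 1 h in 5% milk/TBS-T and probed for HA-tagged AURORA-A overnight at 4 °C.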

[4] = target: T2, AURORA-A^D274N (Homo sapiens, UniProt O14965, D274N); test: Immunoblot of HA-tagged kinase-dead AURORA-A^D274N; assay type: cell-based; details: 1 µM, 18 hours
T2 sequence (O14965 1-403 D274N): T1 sequence (O14965 1-403 T217D) with D217T, D274N

[5] = target: T3, AURORA-A (Homo sapiens, UniProt O14965); test: Immunoblot of AURORA-A in U2OS, HLE and IMR5 cells; assay type: cell-based; details: HLE and IMR5 cell lines
T3 sequence (O14965 1-403): T1 sequence (O14965 1-403 T217D) with D217T
Summary of the method: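 U2OS and HLE cells were exposed to a range of concentrations for 6 h. IMR5 cells were exposed for 6 h, or at 1 µM alongside siRNA knockdown of AURORA-A/B. Lysis was in RIPA buffer for 20 min at 4 °C, and protein was quantified by BCA. Samples were separated by Bis-Tris PAGE, blotted onto PVDF, blocked in 5% milk/TBS-T and probed overnight at 4 °C.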

[6] = target: T3, AURORA-A; test: Quantitative SILAC mass spectrometry: AURORA-A level in MV4-11 cells; assay type: cell-based; details: 0.1 µM, 6 hours
[7] = target: T4, AURORA-A^Imut (Homo sapiens, UniProt O14965, A267W/E239R/F157E/I158E/I57V/K153E/K156E/K224E/P191W/R137E/R189E/R375E/S266W); test: Depletion of AURORA-A interface mutant in MV4-11 cells; assay type: cell-based; details: 12 mutated amino acids in the presumed interface with CEREBLON
T4 sequence (O14965 1-403 I57V/R137E/K153E/K156E/F157E/I158E/R189E/P191W/K224E/E239R/S266W/A267W/R375E): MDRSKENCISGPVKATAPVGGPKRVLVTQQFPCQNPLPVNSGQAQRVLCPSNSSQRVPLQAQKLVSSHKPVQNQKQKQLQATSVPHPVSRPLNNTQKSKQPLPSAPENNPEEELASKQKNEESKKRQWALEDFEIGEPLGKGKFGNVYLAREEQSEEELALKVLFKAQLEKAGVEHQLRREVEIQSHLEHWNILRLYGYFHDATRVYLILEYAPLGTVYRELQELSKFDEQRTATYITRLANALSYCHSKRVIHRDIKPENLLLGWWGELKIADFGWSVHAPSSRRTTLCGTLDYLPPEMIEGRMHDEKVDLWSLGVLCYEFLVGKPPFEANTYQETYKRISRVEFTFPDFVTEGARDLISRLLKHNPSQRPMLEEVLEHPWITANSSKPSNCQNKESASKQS
Summary of the method: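 HiBiT-tagged wild-type or mutant AURORA-A was expressed stably in MV4-11 cells (infected twice, 24 h apart, selected 72 h after infection). Cells were exposed to serial dilutions of the test compound for 6 h and lysed with lytic detection reagent containing the LgBiT fragment. Luminescence was then read. DC50 and DCmax were derived from the concentration–response data.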

[8] = alamarBlue cell viability assay, MV4-11 cells; assay type: cell-based; details: human
Summary of the method: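 MV4-11 cells (6 x10^3 per well) were exposed for various times, with compound refreshed every 24 h. Viability was read with alamarBlue HS reagent as fluorescence (excitation 550 nm, emission 600 nm).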

[9] = target: T3, AURORA-A; test: AURORA-A-NanoLuc target engagement assay; assay type: binding

Chain of AURORA-B (Q96GD4 whole entry): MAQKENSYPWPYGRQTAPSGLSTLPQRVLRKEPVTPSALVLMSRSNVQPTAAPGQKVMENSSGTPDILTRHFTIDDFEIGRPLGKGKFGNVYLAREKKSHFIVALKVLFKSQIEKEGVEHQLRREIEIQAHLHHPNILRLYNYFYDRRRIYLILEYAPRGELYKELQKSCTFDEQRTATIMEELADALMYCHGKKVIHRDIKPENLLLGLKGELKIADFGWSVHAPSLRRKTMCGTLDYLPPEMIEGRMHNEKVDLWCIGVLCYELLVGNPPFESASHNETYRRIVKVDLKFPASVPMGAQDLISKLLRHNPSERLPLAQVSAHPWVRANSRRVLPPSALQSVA

Structure (SMILES): COc1cc(Nc2ncc3c(n2)-c2ccc(Cl)cc2C(c2c(F)cccc2OC)=NC3)ccc1C(=O)NCCOCCOCCNC(=O)COc1cccc2c1C(=O)N(C1CCC(=O)NC1=O)C2=O (centres unmarked) [JB170]
- EC50 [1]: 1.4 µM
- cell cycle distribution [2]: induced an accumulation of BrdU-negative cells in S-phase, but did not induce G2/M arrest
- JB170-mediated depletion of AURORA-A^T217D [3]: largely abrogated
- depletion of AURORA-A^D274N [4]: depleted by JB170 to a similar degree as the unmutated protein
- AURORA-A depletion (in words) [5]: rapid AURORA-A depletion in all cases
- decrease of AURORA-A levels compared to alisertib-treated cells [6]: 73%
- decrease of AURORA-A levels compared to untreated cells [6]: 57%
- JB170-mediated depletion of AURORA-A^Imut [7]: not depleted
- viability at 72 h, 1 µM [8]: 32%
- EC50 [9]: 193 nM
- difference of affinities for AURORA-A and AURORA-B ([9]; AURORA-A vs AURORA-B, depending on experimental conditions (BRET, Kinobeads)): 3- to 50 fold
